Each block holds one compound with its values, some of them ahead of it. Square brackets hold non-standard residues; d marks the D form. Ends that are not written are not given here. PEG = not defined here
How the values were obtained:
[1] = system: HEK293 cells transiently transfected with BRAF^WT; assay: Immunoblot of MAPK signaling in transiently transfected HEK293 cells; type: cell-based, human; details: for BRAF activity (phospho-MEK1/2): 0, 10, 25, 50, 75, 100 μM for 4 hr, 48 hr post-transfection
full-length (FL) BRAF^WT = full-length (FL) BRAF^WT (Homo sapiens, UniProt P15056); assay: ELISA kinase assay of purified full-length BRAF, probing phosphorylated MEK; type: biochemical
[2] = target: full-length (FL) BRAF^G469A (Homo sapiens, UniProt P15056, G469A); assay: as above; type: biochemical
[3] = system: HEK293 cells transiently transfected with BRAF^G469A; assay: Immunoblot of MAPK signaling in transiently transfected HEK293 cells; type: cell-based, human; details: for BRAF activity (phospho-MEK1/2): 0, 10, 25, 50, 75, 100 μM for 4 hr, 48 hr post-transfection
HCT116 cells = assay: WST cell viability assay; type: cell-based, human; details: concentrations up to 100 μM, 48 hr
HCT-15 cells = assay: WST cell viability assay; type: cell-based, human; details: concentrations up to 100 μM, 48 hr
[4] = system: p61 BRAF^V600E in HEK293 cells; assay: Immunoblot of HEK293 cells transfected with p61-BRAF^V600E; type: cell-based, human; details: increasing concentrations, 4 hr
Outline: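 HEK293 cells were transiently transfected with 6X-His/FLAG-tagged p61-BRAF V600E in pcDNA4/TO. p61 is an aberrantly spliced BRAF of about 61 kDa. Cells were exposed to increasing concentrations of the TAT-tagged test peptide for 4 hr, then lysates were immunoblotted.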

Chain of full-length (FL) BRAF^WT (P15056 whole entry): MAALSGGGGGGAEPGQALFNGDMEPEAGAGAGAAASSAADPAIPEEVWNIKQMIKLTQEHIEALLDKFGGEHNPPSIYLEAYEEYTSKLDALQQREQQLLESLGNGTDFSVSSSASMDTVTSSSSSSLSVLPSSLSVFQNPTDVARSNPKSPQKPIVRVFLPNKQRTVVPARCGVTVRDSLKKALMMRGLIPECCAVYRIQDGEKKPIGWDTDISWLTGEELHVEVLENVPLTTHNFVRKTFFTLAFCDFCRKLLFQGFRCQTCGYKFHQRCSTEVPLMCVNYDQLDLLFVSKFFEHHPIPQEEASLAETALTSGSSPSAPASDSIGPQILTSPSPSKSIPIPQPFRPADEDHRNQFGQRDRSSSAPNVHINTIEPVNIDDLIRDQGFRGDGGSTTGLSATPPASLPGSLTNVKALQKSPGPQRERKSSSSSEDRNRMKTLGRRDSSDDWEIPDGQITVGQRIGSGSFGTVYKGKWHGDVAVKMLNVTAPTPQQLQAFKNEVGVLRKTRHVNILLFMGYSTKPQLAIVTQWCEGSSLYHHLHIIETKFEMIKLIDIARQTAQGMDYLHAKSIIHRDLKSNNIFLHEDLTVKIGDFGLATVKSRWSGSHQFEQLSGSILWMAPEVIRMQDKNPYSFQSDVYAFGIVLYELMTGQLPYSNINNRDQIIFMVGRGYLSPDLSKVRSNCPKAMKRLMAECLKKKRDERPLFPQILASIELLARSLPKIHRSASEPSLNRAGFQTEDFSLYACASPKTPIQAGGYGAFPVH
Chain of full-length (FL) BRAF^G469A (P15056 whole entry G469A): as the sequence (P15056 whole entry) above, with G469A counted along it

Compound: CC(C)(C)c1nc(-c2cccc(NS(=O)(=O)c3c(F)cccc3F)c2F)c(-c2ccnc(N)n2)s1 [dabrafenib, reference compound]
- concentration at which dabrafenib alone acts as an inhibitor of MAPK signaling ([1]; 0-10 μM for 1 hr, activates MAPK signaling at lower concentrations): above 10 μM

- IC50 (full-length (FL) BRAF^WT): 2490 to 4980 nM
- IC50 [2]: 625 to 3340 nM
Compound: THHVNILLFM [R/H-braftide]

Compound: GRKKRRQRRRPQ [TAT peptide, reference compound]
- BRAF activity (phospho-MEK1/2) ([1]; immunoblot): no inhibition effect was observed
- BRAF activity (phospho-MEK1/2) [3]: no inhibition effect was observed
- cell death (HCT116 cells): no cell death was observed
- cell death (HCT-15 cells): no cell death was observed

Compound: TAT-braftide (GRKKRRQRRRPQ[PEG]TRHVNILLFM; reading uncertain; also: PEG linker between TAT and braftide)
- BRAF activity (phospho-MEK1/2) ([1]; immunoblot): significantly reduced the activity of BRAF in a dose-dependent manner
- protein levels of overexpressed BRAF and endogenous MEK1 ([1]; 0-100 μM for 4 hr, immunoblot): markedly decreased in a dose-dependent manner
- paradoxical effect caused by lower doses of dabrafenib ([1]; pre-treatment with 75 μM for 2 h, then dabrafenib 1 hr): abrogated the paradoxical effect
- BRAF activity (phospho-MEK1/2) [3]: significantly reduced the activity of BRAF in a dose-dependent manner
- protein levels of overexpressed BRAF and endogenous MEK1 ([3]; 0-100 μM for 4 hr): markedly decreased in a dose-dependent manner
- pMEK and pERK levels [4]: decrease in both pMEK and pERK levels

From article PMC6733264 (ACS chemical biology, 2019)
